Results pooled from the literature.
Compare with care: the assays were run in different laboratories.
Cell line: MCF7
Read-out: cell growth or viability

Structure (SMILES) | test | setting | IC50
CN1CCC(NC2CCc3[nH]c4c(C(N)=O)ccc(-c5ccccc5Cl)c4c3C2)CC1 (stereo not shown) |  | 96 h | 0.0164 µM
O=C1C(=Nc2ccc(Cl)cc2)c2ccccc2N1Cc1ccc(Br)cc1 | MTT | 48 h | 2.16 µM
Cc1ccc(C(C)C)c(OC2=C(Cl)C(=O)c3ccccc3C2=O)c1 | MTT | 24 h | 4.59 µg/mL
COc1cccc2c1C(=O)c1c(O)c3c(c(O)c1C2=O)C[C@@](O)(C(=O)CO)C[C@@H]3O[C@H]1C[C@H](N)[C@H](O)[C@H](C)O1 | MTT |  | 34.3 µM
O=[N+]([O-])c1ccc(NC(=S)N/N=C/c2cccc3cc4ccccc4nc23)cc1 | MTT | 48 h | > 50 µM
O=C1C(=Nc2cccc(Cl)c2)c2ccccc2N1Cc1ccc([N+](=O)[O-])cc1 | MTT | 48 h | 6.95 µM
C[C@H]1[C@H](C)CC[C@]2(C)CC[C@]3(C)C(=CC(=O)[C@@H]4[C@@]5(C)CC[C@@H](O)[C@](C)(C(=O)NCc6cn(-c7ccccc7C(F)(F)F)nn6)[C@@H]5CC[C@]43C)[C@H]12 | MTT | 24 h | 83.4 µM
COc1ccccc1/C=N/N=C1\C(=O)Nc2ccccc21 | MTT | 24 h | 45.6 µg/mL
O=C1Nc2ccccc2C1=Nc1ccccc1Br | MTT | 48 h | > 100 µM
CCOC(=O)c1c(C)nc2ccc(-c3ccc(OCc4ccccc4)c(F)c3)cc2c1O | MTT | 48 h | 5 µM
Cc1ccc(CN2C(=O)C(=Nc3c(C(C)C)cccc3C(C)C)c3ccccc32)cc1 | MTT | 48 h | 53.1 µM
Fc1ccc2c(-c3nnc(Cc4ccccc4)s3)nn(Cc3ccccc3)c2c1 |  | 48 h | 161 µM
S=C(N/N=C/c1cccc2cc3ccccc3nc12)Nc1ccccc1 | MTT | 48 h | > 50 µM
FC(F)(F)c1ccc(-c2nnc(-c3nn(Cc4ccc(Cl)cc4Cl)c4ccccc34)o2)cc1 |  | 48 h | 71.1 µM
CC(=O)OC[C@H]1O[C@@H](n2cc(Cn3c(C(C)=O)nc4ccccc43)nn2)[C@H](OC(C)=O)[C@@H](OC(C)=O)[C@H]1OC(C)=O | LDH | 48 h | 3.79 µM
CO[C@H]1[C@H](O[C@H]([C@H]2O[C@@H](n3ccc(=O)[nH]c3=O)[C@H](O)[C@@H]2O)[C@H](NCCCNC(=O)[C@@H](NC(=O)[C@@H](NC(=O)N[C@H](C(=O)O)C(C)C)[C@@H]2CCN=C(N)N2)[C@@H](OC(=O)CCCCCCCCCCCCN(O)C(=N)N)C(C)C)C(=O)O)O[C@H](CN)[C@H]1O | WST-1 |  | 0.95 µM
COc1cc([C@@H]2c3cc4c(cc3[C@@H](O[C@@H]3O[C@@H]5CO[C@@H](C)O[C@H]5[C@H](O)[C@H]3O)[C@H]3COC(=O)[C@H]23)OCO4)cc(OC)c1O | MTT | 48 h | 10.9 µM
O=C1C(=Nc2ccccc2I)c2ccccc2N1Cc1ccc([N+](=O)[O-])cc1 | MTT | 48 h | 11.6 µM
CNc1cccc(Nc2nc(-c3ccncc3)nc3c2CNCC3)c1 | MTT |  | > 100 µM
O=c1c2cc(Cl)cc(Cl)c2nc(NNc2cccc(Cl)c2)n1-c1ccccc1 | MTT | 48 h | > 200 µM
Cc1nc2ccc(-c3cccc(F)c3)cc2c(O)c1C(=O)O | MTT | 48 h | ≥ 100 µM
O=[N+]([O-])c1cc(I)c(O)c(C=NNc2ccc(Br)cc2)c1 | MTT | 24 h | 13.7 µM
C[C@H]1[C@H](C)CC[C@]2(C)CC[C@]3(C)C(=CC(=O)[C@@H]4[C@@]5(C)CC[C@@H](O)[C@](C)(C(=O)NCc6cn(-c7ccccc7)nn6)[C@@H]5CC[C@]43C)[C@H]12 | MTT | 24 h | 124 µM
NS(=O)(=O)c1ccc(-n2nc(C(=O)NN3C(=O)CCC3=O)cc2-c2ccccc2)cc1 | fluorescence | 48 h | 32.5 µM
Cc1cccc(N=C2C(=O)N(Cc3ccc(Br)cc3)c3ccccc32)c1 | MTT | 48 h | 9.69 µM
COc1ccc(N(Cc2nc(-c3ccc(F)cc3)cs2)C(=O)CCCCCC(=O)NO)cc1 | MTT | 72 h | 10.2 µM
C[C@H]1[C@H](C)CC[C@]2(C)CC[C@]3(C)C(=CC(=O)[C@@H]4[C@@]5(C)CC[C@@H](O)[C@](C)(C(=O)NCc6cn(-c7cccc(C(F)(F)F)c7)nn6)[C@@H]5CC[C@]43C)[C@H]12 | MTT | 24 h | 73.2 µM
Fc1ccc2c(-c3ncc(-c4ccccc4)o3)nn(Cc3ccccc3)c2c1 |  | 48 h | 71 µM

Structure (SMILES) | test | setting | IC50
CC(=NNC(=O)c1cc(-c2ccccc2)n(-c2ccc(S(N)(=O)=O)cc2)n1)c1ccc(C)cc1 | fluorescence | 48 h | 18.5 µM
O=C1C(=Nc2ccc(Cl)cc2)c2ccccc2N1Cc1cccc(Cl)c1 | MTT | 48 h | 9.41 µM
FC(F)(F)c1ccc(-c2noc(-c3nn(Cc4ccc(Cl)cc4Cl)c4ccccc34)n2)cc1 |  | 48 h | 166 µM
CN(C)C(=O)Nc1nc2ccc(Br)cc2c(=O)n1-c1ccccc1 | MTT | 48 h | 109 µM
CCOC(=O)c1c(C)nc2ccc(-c3ccc(F)cc3)cc2c1O | MTT | 48 h | 11 µM
C/C(=N\C(=O)/N=C(\C)c1c(O)c2ccccc2oc1=O)c1c(O)c2ccccc2oc1=O | MTT | 48 h | 14.6 µM
COc1cccc2c1C(=O)c1c(O)c3c(c(O)c1C2=O)C[C@@](O)(C(=O)CO)C[C@@H]3O[C@H]1C[C@H](N)[C@H](O)[C@H](C)O1 | LDH | 48 h | 1.81 µM
NNc1nc2ccc(Br)cc2c(=O)n1-c1ccc(F)cc1 | MTT | 48 h | 10 µM
COc1cccc2c1C(=O)c1c(O)c3c(c(O)c1C2=O)C[C@@](O)(C(=O)CO)C[C@@H]3O[C@H]1C[C@H](N)[C@H](O)[C@H](C)O1 | MTT | 48 h | 3.1 µM
O=C(C=Cc1ccc(OCCCCOc2ccc(C=CC(=O)c3cccs3)cc2)cc1)c1cccs1 | MTT | 48 h | 134 µM
CC(=O)OC[C@H]1O[C@@H](n2cc(Cn3c(C(=O)/C=C/c4ccc(F)cc4)nc4ccccc43)nn2)[C@H](OC(C)=O)[C@@H](OC(C)=O)[C@H]1OC(C)=O | LDH | 48 h | 2.48 µM
O=[N+]([O-])c1cc(Br)c(O)c(C=NNc2ccc(C(F)(F)F)cc2)c1 | MTT | 24 h | 8 µM
NS(=O)(=O)c1ccc(-n2nc(-c3nnc(S)o3)cc2-c2ccccc2)cc1 | fluorescence | 48 h | 35.4 µM
O=C1C(=Nc2ccccc2I)c2ccccc2N1Cc1cccc(Cl)c1 | MTT | 48 h | 13.5 µM
C/C(=N\C(=S)/N=C(\C)c1c(O)c2ccccc2oc1=O)c1c(O)c2ccccc2oc1=O | MTT | 48 h | 7.59 µM
O=[N+]([O-])c1ccc(O)c(C=NNc2ccc(C(F)(F)F)cc2)c1 | MTT | 24 h | 13 µM
O=C(O)c1cn(Cc2ccc(C(F)(F)F)cc2)c2ccc(Oc3ccccc3)cc2c1=O | MTT | 48 h | 21.2 µM
CC(C)c1ccc(/C=C2\N=C(SCC(=O)O)N(c3ccccc3)C2=O)cc1 | MTT |  | 49.2 µg/mL
O=C(O)c1c[nH]c2ccc(Oc3ccccc3)cc2c1=O | MTT | 48 h | 287 µM
CN(C)C(=S)[N-]N=C(c1ccccn1)c1ccccn1.[O]=[V+]=[O] | MTT |  | 0.89 µM
O=C1CS/C(=N\c2cc(C(F)(F)F)ccc2-c2nnc(N3C(=O)CS/C3=N\c3ccc(F)cc3)s2)N1c1ccc(F)cc1 | MTT |  | 22.5 µM
O=C(NCc1ccc(OC(F)(F)F)cc1)c1cn(Cc2ccc(F)cc2)c2ccc(Oc3ccccc3)cc2c1=O | MTT | 24 h | 343 µM
COc1cccc(N=C2SCC(=O)N2c2nnc(-c3ccc(C(F)(F)F)cc3N=C3SCC(=O)N3c3cccc(OC)c3)s2)c1 | MTT |  | 78.3 µM
CC1=CC(=O)C(C(C)C)=CC1=O | SRB | 48 h | 9.8 µM
O=[N+]([O-])c1cc(Br)c(O)c(C=NNc2ccccc2)c1 | MTT | 24 h | 6.4 µM
O=C(NO)Nc1nc2ccc(Br)cc2c(=O)n1-c1ccccc1 | MTT | 48 h | 29.6 µM
C(=N\Nc1cc(N/N=C/c2cccc3cccnc23)ncn1)/c1cccc2cccnc12 | MTT | 48 h | 7.02 µM
